The test system of data set [1] is Candida albicans. Nature of the data set: Antifungal activity against Candida albicans B311 ATCC 90028 by antimicrobial susceptibility test. It counts as functional, organism-based. In a few lines: (§1)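 Modified 96-well microplate broth assay run on purified compounds, giving IC50 and MIC values, against ATCC strains C. albicans 90028, C. neoformans 90113, and S. aureus 6535 and 33591. Amphotericin B and rifampin served as positive controls, with DMSO as the negative control.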

The test system of data set [2] is Plasmodium falciparum. Nature of the data set: Antiplasmodial activity against Plasmodium falciparum W2. It counts as functional, organism-based.
Data set [3] relates to Staphylococcus aureus. Nature of the data set: Antibacterial activity against Staphylococcus aureus ATCC 33591 by antimicrobial susceptibility test. Format: functional, organism-based. The method, boiled down: as §1
Data set [4] deals with Plasmodium falciparum. Nature of the data set: Antiplasmodial activity against Plasmodium falciparum D6. Format: functional, organism-based.
Data set [5] has as its system Cryptococcus neoformans. Nature of the data set: […] activity against Cryptococcus neoformans ATCC 90113 by antimicrobial susceptibility test. Format: functional, organism-based. The method, boiled down:
as §1

Data set [6] deals with Staphylococcus aureus. Nature of the data set: Antibacterial activity against Staphylococcus aureus ATCC 6535 by antimicrobial susceptibility test. Format: functional, organism-based. The method, boiled down: as §1
Data set [7] has as its system Vero. Nature of the data set: Cytotoxicity against african green monkey Vero cells at 56.42 uM. Format: cell-based. The conditions noted are these: chlorocebus sabaeus.
Data set [8] concerns Vero. Nature of the data set: Cytotoxicity against african green monkey Vero cells. Format: cell-based. To be noted: chlorocebus sabaeus. The method, boiled down: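 Cytotoxicity assay with doxorubicin and 5-fluorouracil as positive controls and DMSO as the vehicle (negative) control.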

pIC50: −log10 of the molar value. Calls of active or inactive are those of the source. No cut-off for these calls is given here.

By pIC50 is commonly meant the negative decadic logarithm of the IC50, by convention in mol/L.

For `CC(C)(O)[C@@H]1Cc2cc3ccc(=O)oc3cc2O1`, the result in data set [1], in data set [2], in data set [3], in data set [4], in data set [5] and in data set [6] was inactive.
As for `COc1c(O)ccc2c1cnc1c3cc4c(cc3ccc21)OCO4` [DECARINE], the figures for the Activity result in data set [7] and in data set [8] were “Active” and “Not Active”, respectively. The results for the pIC50 in data set [2] and in data set [4] were 6.06 and 5.84, respectively. The result in data set [3], in data set [5] and in data set [6] was Active.
`COc1ccc([C@@H](CNC(=O)/C=C/c2ccccc2)OC(=O)/C=C/c2ccccc2)cc1OC` [SYNCARPAMIDE]: the Activity entry in data set [8] is on record as “Not Active”. For the same compound, the pIC50 in data set [2] is 5.51; in data set [4] it was 5.69.

The values are drawn from ChEMBL document CHEMBL1148152, “Syncarpamide, a new antiplasmodial (+)-norepinephrine derivative from Zanthoxylum syncarpum” (J Nat Prod, 2004).
